Screening results: PubChem, Broad Institute
In the library only some 2.1% were active in any assay of this set; here they are far more common.
ARNT TACC3 PPI: disruptors of human ARNT/TACC3 interaction; AlphaScreen His-ARNT PAS-B/GST-TACC3 binding, luminescence; TACC3 fragment carries E629A point mutation; inhibition, % at 9.99 µM; actives 0.66% (n = 390,000);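 active means mean inhibition of replicates at least 50% and at least half of replicates each reaching 50%; inconclusive means half or more replicates reach 50% but mean below 50%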;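 further: 0% = complete ARNT plus TACC3 wells and 100% = ARNT alone without TACC3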
PDI turbidity: PDI (human) enzyme inhibition; P07237; PDI insulin aggregation turbidity, A650, 90 min; inhibition, % at 10 µM; actives 0.052% (n = 350,000); AID 588391;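 active means mean inhibition across replicates of 30% or more, whatever share of single replicates reach that level; inconclusive means mean inhibition below 30% while every single replicate reaches 30%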
FN deposit inh: fibronectin deposition inhibition; AH1F fibroblasts, Alexa488-fibronectin deposition fluorescence, overnight; inhibition, % at 12.6 µM; actives 0.086% (n = 350,000);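 active means mean inhibition across replicates of 30% or more, regardless of how many single replicates reach that level; inconclusive means mean under 30% yet at least half of replicates reach 30%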;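 further: positive control wells lacked labelled fibronectin entirely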
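Assay system: AH1F fibroblast monolayer, labelled fibronectin deposition. Amount: 10000 cells per well. Also added: labelled fibronectin 24 nM. Compound: single-point pinned compound. Incubation: cell attachment 1 h, compound and FN exposure overnight. Detection: fluorescence after three HBSS washes, excitation 485 nm, emission 525 nm. Read-out: inhibition of fibronectin deposition signal.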
AF4-AF9 inh: blocks AF4 peptide binding to human AF9 | AlphaScreen, biotin-AF4 peptide binding to FLAG-AF9 | AID 651704 | P42568 | actives 0.47% (n = 350,000) | inhibition, % at 10 µM;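 active means every replicate reaching a set inhibition limit, whatever the replicate mean, cut at about 25% in these data; inconclusive means mean inhibition reaches that limit but some replicates miss it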;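 further: 0% = plate neutral control median and 100% = total signal loss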
FGF22 binding: shifts melting point of recombinant human FGF22; Q9HCT0; recombinant FGF22 thermal shift, SYPRO orange fluorescence; percent of sucrose octasulfate shift, DMSO zero; activity (Tm shift, normalised), % at 9.99 µM; actives 1.5% (n = 340,000);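 active means mean Tm shift, scaled 0 neutral to 100 positive control, at about 1.3% or above, every replicate too, limit read from the data; inconclusive means no clear call, values can overlap the other calls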
Target sequence (Q9HCT0 whole entry, looked up): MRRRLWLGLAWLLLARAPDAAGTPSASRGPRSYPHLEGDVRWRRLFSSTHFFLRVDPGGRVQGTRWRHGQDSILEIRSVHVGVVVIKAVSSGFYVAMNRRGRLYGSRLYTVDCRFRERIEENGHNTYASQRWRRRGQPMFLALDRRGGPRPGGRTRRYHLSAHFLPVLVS
ERp5 inh: inhibitors of human ERp5; Q15084; ERp5 insulin aggregation, absorbance 650 nm, 90 min; inhibition, % at 9.99 µM; actives 0.05% (n = 350,000); AID 651711;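 active means mean replicate inhibition above about 25%, with every replicate also reaching it, limit read from the data, passing the limit was not always enough; inconclusive means only one of those two criteria met; inactive means neither criterion met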
Target sequence (Q15084 whole entry, looked up): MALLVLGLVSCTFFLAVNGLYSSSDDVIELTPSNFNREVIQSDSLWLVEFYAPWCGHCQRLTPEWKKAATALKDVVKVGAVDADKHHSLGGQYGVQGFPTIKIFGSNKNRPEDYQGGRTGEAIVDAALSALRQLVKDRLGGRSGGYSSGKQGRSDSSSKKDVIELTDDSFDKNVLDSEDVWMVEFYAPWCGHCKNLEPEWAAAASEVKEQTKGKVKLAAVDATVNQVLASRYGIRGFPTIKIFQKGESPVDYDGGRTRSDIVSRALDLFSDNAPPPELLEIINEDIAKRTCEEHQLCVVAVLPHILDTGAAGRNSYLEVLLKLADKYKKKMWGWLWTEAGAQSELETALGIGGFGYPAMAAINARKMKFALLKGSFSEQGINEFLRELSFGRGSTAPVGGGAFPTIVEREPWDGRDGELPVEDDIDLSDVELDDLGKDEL
AlphaScreen ctr: AlphaScreen artifact in ARNT/TACC3 counter-screen; AID 651705; His-ARNT PASB-GST AlphaScreen artifact counter-screen, luminescence; AC50, µM (highest dose often 68 µM), for inactives: at the highest dose activity change, negative = signal decrease; actives 50% (n = 1,200); shares compounds with ARNT TACC3 PPI;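 active means every separate test run was called active for a drop in luminescence, with AC50 within twice the top valid dose, actives reach about 71 µM in these data; inconclusive means the separate test runs disagree in their calls; inactive means all runs inactive, including signal change in the wrong direction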
* marks the source's active call; other numbers are inactive results; ? = inconclusive; nt = not tested or not shown; [ ] = remark or other dose.

SMILES | ARNT TACC3 PPI | PDI turbidity | FN deposit inh | AF4-AF9 inh | FGF22 binding | ERp5 inh | AlphaScreen ctr
Cc1onc(-c2c(F)cccc2Cl)c1C(=O)Nc1ccccc1N1CCOCC1 | 4 | 0 | -2 | nt | 0 | 1 | nt
COc1ccc(NC(=O)CSc2nnc(-c3ccccn3)n2N)cc1 | 55* | 10 | 3 | nt | nt | nt | -34%
Cc1[nH][nH]c(=O)c1C(c1ccc(Cl)cc1)c1c(C)[nH][nH]c1=O | 18* | 1 | -6 | -24 | 0 | 3 | 5%
O=C(Nc1nnc(C2CC2)o1)c1ccc(S(=O)(=O)N2CCCCC2)cc1 | 51* | -2 | 1 | 4 | 0 | 3 | -38%
O=c1[nH]c(-c2ccccn2)nc2ccccc12 | 64* | 6 | nt | nt | nt | nt | -13%
COC(=O)[C@]1(Cc2ccccc2)N[C@H](CN(C)C(=O)Nc2ccc(F)cc2)[C@@H]2C(=O)N(C)C(=O)[C@@H]21 | 0 | -5 | 2 | 0 | 0 | 5 | nt
CCOc1ccccc1N1CCN(Cc2cccc(OC)c2O)CC1 | 3 | 3 | -12 | nt | nt | nt | nt
CN1C(=O)N(C)N(Cc2ccccc2)C(=O)N1Cc1ccccc1 | nt | nt | 5 | -4 | 0 | 3 | nt
C[C@@H]1CN([C@@H](C)CO)C(=O)c2cccc(NC(=O)C3CC3)c2O[C@H]1CN(C)S(=O)(=O)c1ccccc1 | 5 | nt | nt | -6 | -1 | 1 | nt
O=c1cc(-c2ccc(O)cc2)oc2c(O)c(O)c(O)c(O)c12 | 53* | nt | nt | -3 | 0 | 1 | -35%
CN(C)C(=O)c1ccc(-c2ccc(C3[C@@H]4CN(C(=O)C5CCCCC5)C[C@H]3N4)cc2)cc1 (stereo not given in full) | nt | nt | 6 | -12 | nt | 2 | nt
CCOc1cc2c(C#N)c(N3CCOCC3)nc(N)c2c(N)n1 | 30* | 6 | nt | nt | nt | nt | -4%
Cc1cccc(S(=O)(=O)N[C@H]2CC[C@@H](CCn3cc(-c4ccccn4)nn3)O[C@@H]2CO)c1 | 102* | nt | 11 | 0 | 0 | -3 | 44µM*
O=C(C1CC1)N1CCc2cc(Br)cc(S(=O)(=O)NCc3ccccn3)c21 | 52* | 4 | 3 | nt | nt | nt | 5%
CN1C(=O)c2cc(NC(=O)c3cccc(C(F)(F)F)c3)ccc2OC[C@@H]2O[C@H](CC(=O)O)CC[C@@H]21 | -2 | nt | -26 | 0 | 0 | -5 | nt
CCOC(=O)C1CCN(C(=O)COC(=O)c2ccc([N+](=O)[O-])o2)CC1 | 33* | 6 | 8 | -3 | 0 | 4 | -11%
COc1ccc2c3c(n(C)c2c1)[C@@H](CO)N(C(=O)c1cccnc1)CC31CCN(S(C)(=O)=O)CC1 | nt | nt | nt | 0 | nt | nt | nt
CC(=O)NC(c1ccco1)c1cc(F)c2cccnc2c1O (stereo not given) | 58* | 3 | 5 | -3 | 0 | -7 | 45µM*
CCS(=O)(=O)N1CCC2(CC1)CN(Cc1ccc3c(c1)OCO3)[C@@H](CO)c1[nH]c3cc(OC)ccc3c12 | nt | nt | nt | -15 | 0 | -2 | nt
CCOc1ccccc1C(=O)OCC(=O)Nc1nnc(-c2ccccc2)o1 | 54* | 1 | 0 | -21 | 0 | 0 | -31%
Cc1cccc(OCc2nc(-c3ccccn3)n[nH]2)c1 | 67* | 1 | nt | nt | nt | nt | 35µM*
COc1ccc(CNS(=O)(=O)c2cc(CN3C(=O)c4cccnc4C3=O)ccc2OC)cc1 | 18 | -6 | 3 | 2 | 0 | -1 | nt
COc1ccc(N2CCN(C(CNC(=O)C(=O)NCCCn3ccnc3)c3ccco3)CC2)cc1 (stereo not given) | 2 | 2 | 0 | 4 | -1 | 2 | nt
Cc1ccc(C(=O)C[n+]2cc(-c3ccc(C)cc3)n3c2CCCCC3)cc1 | 2 | -1 | -6 | nt | nt | nt | nt
Cc1oc(C(=O)O)cc1COc1cccc2cccnc12 | 59* | 9 | nt | nt | nt | nt | -22%
SMILES | ARNT TACC3 PPI | PDI turbidity | FN deposit inh | AF4-AF9 inh | FGF22 binding | ERp5 inh | AlphaScreen ctr
CCCC#Cc1cnc2c(c1)C(=O)N([C@H](C)CO)C[C@@H](C)[C@H](CN(C)C(=O)Nc1ccccc1OC)O2 | 3 | nt | -6 | 2 | 0 | 6 | nt
Cc1nnc(N/N=C/c2ccc(-c3ccc(Br)cc3)o2)n1N | 51* | 0 | 0 | 1 | 0 | -2 | -29%
COCCNC(=S)N/N=C/c1ccccc1C(=O)O | 16 | -14 | 20 | nt | nt | nt | nt
CCCNC(=O)N1C[C@H](C)[C@H](OC)CN(C)C(=O)c2cc(NC(=O)C3CCC3)ccc2OC[C@H]1C | nt | nt | -1 | nt | nt | nt | nt
Cc1ccc(S(=O)(=O)n2nc(C)c(C#N)c2N)cc1 | 67* | 6 | 2 | -3 | 0 | -1 | 2%
c1c[nH]c(CN2CCN(Cc3ncc[nH]3)CC2)n1 | 53* | -1 | 1 | 28* | 0 | 0 | -3%
Cc1ccc(Nc2ccc(NCc3ccccc3)nn2)cc1C | 5 | 3 | 7 | nt | nt | nt | nt
Cc1nc2ncccn2c1-c1csc(Nc2ccc(O)cc2)n1 | 68* | 53* | nt | 3 | 42 | -6 | 22µM*
Cn1c(=O)c2c(nc(NCCNC(=O)c3ccco3)n2Cc2ccccc2)n(C)c1=O | -2 | -5 | -11 | 0 | 0 | 0 | nt
O=C(Nc1cn2ccccc2n1)c1cc(-c2ccccc2)on1 | nt | nt | nt | nt | nt | nt | -7%[38 µM]
C[C@H](CO)N1C[C@H](C)[C@H](CN(C)S(C)(=O)=O)Oc2ccc(N(C)C)cc2CC1=O | 13 | nt | 8 | -1 | -1 | -3 | nt
O=C1N[C@H](Cc2ccccc2)COCc2cn(nn2)CC[C@H]1Cc1ccc(-c2ccccc2)cc1 | nt | nt | -19 | nt | nt | nt | nt
COc1ccc(-c2cc(NCc3ccccn3)n3ncnc3n2)cc1 | 52* | 4 | 4 | nt | nt | nt | -1%
CCCNC(=O)COC(=O)CCC(=O)c1cccs1 | -2 | -2 | 3 | 0 | 0 | 3 | nt
CN1CCN(C(=O)c2cc(-c3ccccc3)on2)CC1 | -4 | -4 | 13 | nt | nt | nt | 3%[38 µM]
O=C(O)COc1ccccc1/C=N/NC(=O)c1cccc(S(=O)(=O)Nc2cccc(Cl)c2)c1 | 52* | -6 | -10 | -4 | 43* | 0 | 71µM*
COc1ccc(NC(=O)N[C@@H]2CC[C@H](CCn3cc(-c4ccccn4)nn3)O[C@@H]2CO)cc1 | 63* | nt | 19 | 0 | 0 | 3 | 51µM*
